Experimental data taken from ChEMBL document CHEMBL1148331, “Aziridinyldinitrobenzamides: synthesis and structure-activity relationships for activation by E. coli nitroreductase” (J Med Chem, 2004).
Converted amounts (≈) assume the structure as drawn.

Experiments:
[1] = Solubility in culture medium; type: physicochemical
Procedure, shortened: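 Solubility limit (mM) determined in cell culture medium.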

[2] = Partition coefficient (logP); type: physicochemical; conditions: octanol/water
Procedure, shortened: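 Partition measured between n-octanol and water.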

EMT6 [3] = test: Growth inhibitory potency against NTR-Transfected (nitroreductase) mouse mammary cell line known as EMT6-NTRpuro cell line; type: functional, cell-based
Procedure, shortened: (§1)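 Log-phase cells were seeded in αMEM with 5% FBS at 50–800 cells/well and grown for 18 h. Prodrug was added from DMSO stock diluted in medium and left for 18 h, then washed out. Regrowth lasted 3 days for V79 and EMT6 lines and 4 days for WiDr and Skov3 lines. Cell density was read by sulforhodamine B staining. IC50 was interpolated as 50% of control absorbance on the same plate. Ratio = IC50 of parental (NTR-ve) line / IC50 of NTR-transfected line.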

WiDr-NTR = test: Growth inhibitory potency against NTR-Transfected (nitroreductase) human colon cell line known as WiDr-NTRneo cell line; type: functional, cell-based; procedure, shortened: as §1
V79 [4] = test: Growth inhibitory potency against NTR-Transfected (nitroreductase) chinese hamster fibroblast known as V79-NTRpuro cell line; type: functional, cell-based; conditions: Cricetulus griseus; procedure, shortened: as §1
[5] = Ratio of growth inhibition of NTR-transfected human colon cell line to that of parental cell line (IC50 (NTR-)/IC50 (NTR+); type: functional; procedure, shortened: as §1
SK-OV-3 [6] = test: Ratio of growth inhibition of NTR-transfected human ovarian cell line to that of parental cell line (IC50 (NTR-)/IC50 (NTR+); type: functional; procedure, shortened: as §1
EMT6 [7] = test: Ratio of growth inhibition of NTR-transfected mouse mammary cell line to that of parental cell line (IC50 (NTR-)/IC50 (NTR+); type: functional; procedure, shortened: as §1
SK-OV-3 [8] = test: Growth inhibitory potency against NTR-Transfected (nitroreductase) human ovarian cell line known as SKOV3-NTR neo cell line; type: functional, cell-based; procedure, shortened: as §1
V79 [9] = test: Effective concentration of 10% cell survival for activators in V79 MCL (multicellular layer) cocultures; type: functional, Cricetulus griseus
Procedure, shortened: (§2)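 V79 multicellular layers were grown on collagen-coated microporous inserts for 3 days, stirred, under 5% CO2/air. Cocultures held 3% V79-NTRpuro activators and 97% V79oua targets; the other layers held targets only. Layers were exposed to prodrug over a concentration range for 5 h at 37 °C under 5% CO2/95% O2. Cells were then plated clonogenically in 1 mM ouabain (targets) or 15 µM puromycin (activators). After 6 days, colonies of more than 50 cells were counted and the concentration giving 10% survival was taken.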

V79 [10] = test: Effective concentration of 10% cell survival for targets in V79 MCL (multicellular layer) grown from targets; type: functional, Cricetulus griseus; procedure, shortened: as §2
V79 [11] = test: Effective concentration of 10% cell survival for targets in V79 MCL (multicellular layer) cocultures; type: functional, Cricetulus griseus; procedure, shortened: as §2
Mus musculus [12] = test: In vivo activity against WiDr-nitroreductase tumors in mice at a dose of 178 (umol/kg); 1/7; type: functional
Mus musculus [13] = test: In vivo activity against WiDr-nitroreductase tumors in mice at a dose of 178 (umol/kg); 2/7; type: functional
Mus musculus [14] = test: In vivo median growth delay against CD-1 nude mice bearing WiDr-nitroreductase tumors at a dose 178 (umol/kg); type: functional
Mus musculus [15] = test: In vivo activity against WiDr-nitroreductase tumors in mice at a dose of 1000 (umol/kg); 2/7; type: functional
Mus musculus [16] = test: In vivo activity against WiDr-nitroreductase tumors in mice at a dose of 1000 (umol/kg); 1/7; type: functional
Mus musculus [17] = test: In vivo median growth delay against CD-1 nude mice bearing WiDr-nitroreductase tumors at a dose 1000 (umol/kg); type: functional
WiDr [18] = test: Effective concentration of 10% cell survival for targets in WiDr MCL (multicellular layer) grown from targets; type: functional, Homo sapiens
Procedure, shortened: (§3)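 WiDr multicellular layers were grown on collagen-coated inserts for 6 days. Cocultures held 10% WiDr-NTRneo activators and 90% WiDr targets; the other layers held targets only. Layers were exposed to prodrug over a range of concentrations for 5 h at 37 °C, stirred, under 5% CO2/95% O2. Cells were plated clonogenically, with activators selected in 0.3 mg/mL G418. After 14 days, colonies of more than 50 cells were counted and the concentration giving 10% survival was derived.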

WiDr [19] = test: Effective concentration of 10% cell survival for targets in WiDr MCL (multicellular layer) cocultures; type: functional, Homo sapiens; procedure, shortened: as §3
WiDr [20] = test: Effective concentration of 10% cell survival for activators in WiDr MCL (multicellular layer) cocultures; type: functional, Homo sapiens; procedure, shortened: as §3
Mus musculus [21] = test: In vivo activity against WiDr-nitroreductase tumors in mice at a dose of 178 (umol/kg); 0/3; type: functional
Mus musculus [22] = test: In vivo activity against WiDr-nitroreductase tumors in mice at a dose of 178 (umol/kg); 4/7; type: functional
Mus musculus [23] = test: In vivo activity against WiDr-nitroreductase tumors in mice at a dose of 300 (umol/kg); 0/7; type: functional
Mus musculus [24] = test: In vivo activity against WiDr-nitroreductase tumors in mice at a dose of 300 (umol/kg); 1/7; type: functional
Mus musculus [25] = test: In vivo median growth delay against CD-1 nude mice bearing WiDr-nitroreductase tumors at a dose 300 (umol/kg); type: functional
Mus musculus [26] = test: In vivo activity against WiDr-nitroreductase tumors in mice at a dose of 750 (umol/kg); 0/7; type: functional
Mus musculus [27] = test: In vivo activity against WiDr-nitroreductase tumors in mice at a dose of 750 (umol/kg); 1/7; type: functional
Mus musculus [28] = test: In vivo median growth delay against CD-1 nude mice bearing WiDr-nitroreductase tumors at a dose 750 (umol/kg); type: functional
Mus musculus [29] = test: In vivo activity against WiDr-nitroreductase tumors in mice at a dose of 1000 (umol/kg); 0/6; type: functional
Mus musculus [30] = test: In vivo activity against WiDr-nitroreductase tumors in mice at a dose of 200 (umol/kg); 31/53; type: functional
Mus musculus [31] = test: In vivo activity against WiDr-nitroreductase tumors in mice at a dose of 200 (umol/kg); 12/53; type: functional
Mus musculus [32] = test: In vivo median growth delay against CD-1 nude mice bearing WiDr-nitroreductase tumors at a dose 200 (umol/kg); type: functional

SMILES | solubility [1] [µM] | logP ([2]; read-out: logP) | IC50 (EMT6 [3]) [µM] | IC50 (WiDr-NTR) [µM] | IC50 (V79 [4]) [µM] | Ratio [5] | Ratio (SK-OV-3 [6]) | Ratio (EMT6 [7]) | IC50 (SK-OV-3 [8]) [µM] | other results
O=C(NCCn1ccnc1)c1cc(N2CC2)c([N+](=O)[O-])cc1[N+](=O)[O-] | 1100 (≈ 381 µg/mL) | -0.48 | 0.29 | 1.1 | 0.31 | 41.5 | 105 | 278 | 0.58 | –
CC(=O)CCNC(=O)c1cc(N2CC2)c([N+](=O)[O-])cc1[N+](=O)[O-] | 800 (≈ 258 µg/mL) | 0.56 | 0.31 | 2.6 | 0.33 | 63.6 | 270 | 1520 | 2.5 | Ac (V79 [9]): 20 µM; T (V79 [10]): 1900 µM; Tc (V79 [11]): 200 µM
CS(=O)(=O)c1cc([N+](=O)[O-])c(C(N)=O)cc1N1CC1 | 780 (≈ 223 µg/mL) | -0.3 | 11 | 22 | 40 | 10 | 19 | 25 | 21.8 | –
NC(=O)c1ccc([N+](=O)[O-])c(N2CC2)c1 | 430 (≈ 89.1 µg/mL) | 0.47 | 41.4 | 62.4 | 61.5 | 1.6 | 1.6 | 2.8 | 61 | –
CS(=O)(=O)c1cc([N+](=O)[O-])c(N2CC2)cc1C(=O)NCC(O)CO (configuration not stated) | 4150 (≈ 1490 µg/mL) | -0.96 | 84.5 | 281 | 132 | 10 | 26 | 32 | 160 | –
CS(=O)(=O)c1cc([N+](=O)[O-])c(N2CC2)cc1C(N)=O | 880 (≈ 251 µg/mL) | -0.41 | 3.6 | 26 | 8.8 | 33 | 160 | 125 | 6.3 | Cures (Mus musculus [12]): 1; Deaths (Mus musculus [13]): 2; Growth delay (Mus musculus [14]): 17 days
O=C(NCC(O)CO)c1cc(N2CC2)c([N+](=O)[O-])cc1[N+](=O)[O-] (configuration not stated) | 22000 (≈ 7180 µg/mL) | -1.04 | 1.1 | 3.7 | 0.71 | 49 | 83.7 | 86.5 | 2.3 | Cures (Mus musculus [15]): 2; Deaths (Mus musculus [16]): 1; Growth delay (Mus musculus [17]): >86 days; Ac (V79 [9]): 26 µM; T (WiDr [18]): 540 µM; Tc (WiDr [19]): 320 µM; Ac (WiDr [20]): 28 µM; T (V79 [10]): 1595 µM; Tc (V79 [11]): 840 µM
O=C(NCCN1CCOCC1)c1cc([N+](=O)[O-])cc([N+](=O)[O-])c1N1CC1 | 350 (≈ 128 µg/mL) | 0.11 | 3.4 | 18 | 7.3 | 32 | >72 | 177 | 11 | Cures (Mus musculus [21]): 0; Growth delay (Mus musculus [14]): -1 days; Deaths (Mus musculus [22]): 4
NC(=O)c1cc(N2CC2)ccc1[N+](=O)[O-] | 3400 (≈ 704 µg/mL) | 0.7 | 67 | 89 | 81 | – | – | – | – | –
NC(=O)c1c([N+](=O)[O-])ccc(N2CC2)c1[N+](=O)[O-] | 2700 (≈ 681 µg/mL) | -0.17 | 27 | 58.2 | 135 | 5.9 | 9.6 | 9.2 | 65.8 | –
O=C(NCCN1CCOCC1)c1cc(N2CC2)c([N+](=O)[O-])cc1[N+](=O)[O-] | 1800 (≈ 658 µg/mL) | 0.31 | 0.053 | 0.72 | 0.15 | 183 | 1100 | 4020 | 0.45 | Deaths (Mus musculus [23]): 0; Cures (Mus musculus [24]): 1; Growth delay (Mus musculus [25]): 35 days; Ac (V79 [9]): 11.5 µM; T (WiDr [18]): 680 µM; Tc (WiDr [19]): 105 µM; Ac (WiDr [20]): 8.5 µM; T (V79 [10]): 1600 µM; Tc (V79 [11]): 470 µM
O=C(NCCCN1CCOCC1)c1cc(N2CC2)c([N+](=O)[O-])cc1[N+](=O)[O-] | 1600 (≈ 607 µg/mL) | -1.05 | 0.04 | 0.24 | 0.048 | 122 | 732 | 3310 | 0.15 | –
O=C(NCCCCN1CCOCC1)c1cc(N2CC2)c([N+](=O)[O-])cc1[N+](=O)[O-] | 5600 (≈ 2200 µg/mL) | -0.48 | 0.06 | 0.31 | 0.21 | 93 | 513 | 12170 | 0.3 | –
NC(=O)c1cc([N+](=O)[O-])cc([N+](=O)[O-])c1N1CC1 | 1300 (≈ 328 µg/mL) | 0.34 | 1.3 | 13 | 1.2 | 85 | 281 | 627 | 6.1 | Deaths (Mus musculus [26]): 0; Cures (Mus musculus [27]): 1; Growth delay (Mus musculus [28]): 47 days; Ac (V79 [9]): 450 µM; T (V79 [10]): >2000 µM; Tc (V79 [11]): >2000 µM
NC(=O)c1cc([N+](=O)[O-])c(N2CC2)c([N+](=O)[O-])c1 | 40 (≈ 10.1 µg/mL) | 0.59 | > 20 | > 20 | > 20 | – | – | – | > 20 | –
O=C(NCC(O)CO)c1cc([N+](=O)[O-])cc([N+](=O)[O-])c1N1CC1 (configuration not stated) | 2500 (≈ 816 µg/mL) | -0.15 | 4.4 | 12.5 | 6.1 | 71 | 185 | 252 | 7.3 | Cures (Mus musculus [29]): 0; Deaths (Mus musculus [16]): 1; Growth delay (Mus musculus [17]): 8 days
CN(CCN1CCOCC1)C(=O)c1cc(N2CC2)c([N+](=O)[O-])cc1[N+](=O)[O-] | 3300 (≈ 1250 µg/mL) | -0.26 | 1.8 | 8.1 | 1.8 | 21 | 46 | 309 | 13 | –
NC(=O)c1cc(N2CC2)c([N+](=O)[O-])cc1[N+](=O)[O-] [TRETAZICAR] | – | – | – | 1.14 | – | 51.1 | 317 | 947 | 0.64 | logP [2]: 0.14; Cures (Mus musculus [30]): 31; Deaths (Mus musculus [31]): 12; Growth delay (Mus musculus [32]): >87 days; Ac (V79 [9]): 23 µM; T (WiDr [18]): 513 µM; Tc (WiDr [19]): 252 µM; Ac (WiDr [20]): 33 µM; T (V79 [10]): 1400 µM; Tc (V79 [11]): 173 µM
